Screens: PubChem BioAssay, Broad Institute
Sampled rows, rich in hits. Any-hit rate of the full collection: about 2.9%.
PGC1a acetyl inh – inhibitors of PGC1a acetylation signal, primary screen, cell-based, U2OS, AlphaScreen, inhibitor mode. inhibition, % at 15.6 µM. AlphaScreen anti-acetyl-lysine; with virally co-expressed GCN5 acetyltransferase. hit rate 0.17% among 350,000;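 active = every replicate shows inhibition of at least 40%; inconclusive = mean inhibition at least 40% but some replicate below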;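 note: 0% = neutral control wells and 100% = positive control wells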
C2C12 statin – suppressors of statin myotoxicity in C2C12 myotubes, primary screen, cell-based, single point, plate reader. C2C12 myotubes + simvastatin, ATP luminescence, 48 h; scaled: DMSO 0, geranylgeraniol control 100. rescue of ATP level, % at 7.49 µM. hit rate 0.78% among 330,000. AID 602340, 2012;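 active = mean ATP rescue above about 67%, or every replicate alone reaching that limit, limit read from the data, passing the limit was not always enough; inconclusive = no clear call, values can overlap the other calls; inactive = mean under the limit and some replicate under it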;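 note: myotubes were challenged with 10 µM simvastatin during compound exposure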
SIRT5 inh – SIRT5 desuccinylase inhibitors, primary screen, biochemical, fluorescence imaging, single point, set 5 | NAD-dependent protein deacylase sirtuin-5, mitochondrial (Homo sapiens), Q9NXA8 | Purified SirT5, succinyl-peptide AMC, trypsin-coupled fluorescence | inhibition, % at 15 µM | hit rate 1.1% among 330,000 | AID 652115, 2013; in the data active = inhibition above about 15%; inconclusive = no clear call, values can overlap the other calls
Target sequence (Q9NXA8 whole entry, looked up): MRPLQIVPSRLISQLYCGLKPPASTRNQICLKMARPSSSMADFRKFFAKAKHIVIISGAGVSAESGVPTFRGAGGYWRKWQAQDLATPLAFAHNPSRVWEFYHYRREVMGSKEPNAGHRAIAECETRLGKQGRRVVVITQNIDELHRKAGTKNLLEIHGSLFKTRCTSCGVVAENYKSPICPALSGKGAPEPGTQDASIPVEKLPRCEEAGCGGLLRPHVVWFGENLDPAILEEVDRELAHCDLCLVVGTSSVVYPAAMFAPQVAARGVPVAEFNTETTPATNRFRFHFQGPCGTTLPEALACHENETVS
S100A4 MyoIIA – inhibitors of S100A4-myosin IIA peptide binding, primary screen, biochemical, fluorescence polarization, TAMRA-MyoIIA peptide. inhibition, % at 10.7 µM. hit rate 0.14% among 360,000;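 active = mean inhibition of at least 70% across replicates, with every replicate also reaching that level; inconclusive = mean inhibition reaches 70% but some replicates fall short; inactive = mean inhibition below 70%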
Target sequence (P26447 whole entry, looked up): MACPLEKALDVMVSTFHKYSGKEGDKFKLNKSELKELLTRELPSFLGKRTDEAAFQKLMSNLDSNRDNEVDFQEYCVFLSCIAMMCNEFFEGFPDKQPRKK
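Test system: S100A4 monomer protein; Medium: HEPES pH 7.2 with CaCl2, KCl, NaCl, DTT, Triton; Probe or stimulus: TAMRA-labelled myosin IIA heavy-chain peptide probe, 5 nM; Doses: one dose per compound; Times: polarization read 5 min after assay mix addition, stable 5–60 min; Benchmarks: neutral control DMSO, positive control TFP.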
DENV2 CPE rescue – inhibitors of DENV2 cytopathic effect, primary screen, cell-based, plate reader, single concentration; CPE inhibition, % at 9.99 µM; hit rate 1.7% among 350,000; DENV2-infected cells, cytopathic effect rescue; AID 651640, 2012; in the data active = CPE inhibition above about 20%, passing the limit was not always enough; inconclusive = no clear call, values can overlap the other calls; tested in BHK-21 cells;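 note: 0% = median of neutral control wells and 100% = median of positive control wells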
* = called active by the depositor; ? = inconclusive; / = no result shown; ! = not active in a repeat.

SMILES	PGC1a acetyl inh	C2C12 statin	SIRT5 inh	S100A4 MyoIIA	DENV2 CPE rescue
CC(C)CC#Cc1cnc2c(c1)C(=O)N([C@H](C)CO)C[C@@H](C)[C@H](CN(C)S(=O)(=O)c1cn(C)cn1)O2	1	14	-7	45	-4
C[C@H](CO)N1C[C@H](C)[C@@H](CN(C)C)Oc2ccc(NC(=O)Nc3cccc4ccccc34)cc2CC1=O	-3	-11	10	-10	39*
C[C@H]1CN([C@@H](C)CO)C(=O)CCCn2nncc2CO[C@H]1CN(C)S(=O)(=O)c1ccc(-c2ccccc2)cc1	-7	32	4	-4	2
O=C(COc1cccc2ccccc12)N1CCN(c2ccccn2)CC1	-14	-1	18*	3	-3
C=CCOc1cccc(C2C(C(=O)c3ccc(C)o3)=C(O)C(=O)N2Cc2ccncc2)c1 (centres undefined)	-8	110*	/	/	/
COc1ccc(NC(=O)Nc2ccc3c(c2)CC(=O)N([C@@H](C)CO)C[C@@H](C)[C@H](CN(C)C(=O)Nc2cccc4ccccc24)O3)cc1	-8	78*	/	/	11
C[C@@H]1CCCCO[C@H](CN(C)C(=O)Nc2ccc(C(F)(F)F)cc2)[C@H](C)CN([C@H](C)CO)C(=O)c2cc(NC(=O)C3CCCCC3)ccc2O1	-13	-113	-2	3	32*
CCCNC(=O)Nc1ccc2c(c1)OC[C@@H](C)N(C(=O)C1CC1)C[C@H](C)[C@@H](OC)CN(C)C2=O	/	-2	-1	98*	?
CCOc1cccc(CN2CCC(N3CCC(C(=O)NCC4CCCO4)CC3)CC2)c1 (centres undefined)	0	8	21*	-4	-4
O=C(NC1CCCC1)C(C1CC1)n1c(C2CCCC2)nc2ccccc21 (centres undefined)	/	/	0	-2	51*
Cc1cccc(S(=O)(=O)N2CCCCN3[C@H](CO)[C@H](c4ccc(-c5ccccc5)cc4)[C@H]3C2)c1	-28	/	13	15	-1
O=C(C[C@H]1CC[C@@H]2[C@H](COC[C@@H](O)CN2C(=O)Cc2ccccc2)O1)NC1Cc2ccccc2C1	3	3	-1	2	-2
CO[C@H]1CC[C@H]2CCOc3c(C#N)cccc3C(=O)N(C)C[C@@H](C)C(=O)N(C)C[C@H]1O2	-10	-4	0	16	2
C/C=C/c1ccc([C@@H]2[C@@H](CO)N(C(=O)CC)C23CN(S(C)(=O)=O)C3)cc1	4	/	3	12	-11
C[C@@H]1CCCCO[C@@H](CN(C)S(=O)(=O)c2ccc(F)cc2)[C@@H](C)CN([C@H](C)CO)C(=O)c2cc(NC(=O)c3ccncc3)ccc2O1	10	/	2	-2	-2
O=C(O)C[C@H]1C[C@@H]2c3cc(NC(=O)Cc4ccncc4)ccc3O[C@@H]2[C@H](CO)O1	-3	/	-4	8	-18
CCOc1ccccc1C1C(C(=O)Nc2ccccc2OC)=C(C)Nc2nc(CCCO)nn21 (centres undefined)	5	6	-2	-5	57*
Cn1c(CN2CCCC2)nc2cc(NC(=O)COc3ccc(Cl)cc3)ccc21	52*	-5	0	4	-7
CCc1ccc(C(O)(CC(C)C)C(CN2CCOCC2)c2ccccc2)cc1 (centres undefined)	-29	106*	-10	-1	3
C[C@@H]1CN([C@H](C)CO)C(=O)Cc2cc(NC(=O)C3CCCCC3)ccc2O[C@H]1CN(C)Cc1ccc(-c2ccccc2)cc1	-6	99*	-5	7	7
C[C@H](CO)N1C[C@H](C)[C@@H](CN(C)C(=O)CCCN(C)C)OCCCC[C@H](C)Oc2ccc(NS(=O)(=O)c3ccc(F)cc3)cc2C1=O	0	/	-1	6	9
O=[N+]([O-])c1cc(Cl)ccc1Sc1cccc2cccnc12	14	-4	5	-4	-2
Cc1noc(C)c1NC(=O)N[C@@H]1CC[C@@H](CCNC(=O)C2CC2)O[C@H]1CO	5	-1	1	3	1
O=C(NCC[C@H]1CC[C@H](NC(=O)C2CCCC2)[C@H](CO)O1)c1cc(Cl)cc(Cl)c1	-3	0	-3	-5	3
COCCCNC(=O)CNC(=O)c1nn(-c2ccc(OC)c(Cl)c2)c(=O)c2ccccc12	/	/	17*	7	3
SMILES	PGC1a acetyl inh	C2C12 statin	SIRT5 inh	S100A4 MyoIIA	DENV2 CPE rescue
CCCC(=O)Nc1ccc2c(c1)C(=O)N(C)[C@H]1CC[C@H](CC(=O)NCc3ccccc3Cl)O[C@@H]1CO2	-6	5	-1	-39	-15
Cc1cc(S(=O)(=O)N2CCN=C2c2ccccc2)ccc1F	5	-19	/	/	/
C#CCN([C@H](/C=C/C1CC1)[C@@H](O)Cc1ccccc1)[C@@H](Cc1ccccc1)C(=O)OC	-48	/	2	8	-6
COc1ccccc1-c1cnc2c(c1)C(=O)N([C@H](C)CO)C[C@@H](C)[C@H](CN(C)Cc1cccnc1)O2	-5	-2	-1	-2	26*
C[C@H](CO)N1C[C@H](C)[C@@H](CN(C)S(=O)(=O)c2ccc(F)cc2)OCCCC[C@H](C)Oc2ccc(NC(=O)c3ccccc3)cc2C1=O	-7	/	8	1	5
O=C(C1CC1)N1C[C@@H]2N[C@H](C1)C2c1ccc(-c2cccc(F)c2)cc1 (some centres undefined)	-10	/	/	/	59*!
O=C(CS(=O)(=O)c1ccccc1)Nc1ncc([N+](=O)[O-])s1	4	1	3	-8	3
OCCc1ccc(NCCc2cccs2)cc1	9	5	6	-5	21*
COCCNC(=O)[C@@H]1[C@@H](CO)[C@@H]2Cn3c(ccc(C4=CCCCC4)c3=O)[C@H]1N2C(=O)C1CC1	/	12	-22	-2	0
COC(=O)C1=C(C)N(Cc2ccccc2)C(=O)N[C@H]1c1ccc(Br)cc1	30	35	-3	2	-7
CCN(C[C@H]1N[C@@H](CO)[C@@H]1c1ccc(C2=CCCC2)cc1)C(=O)c1cccnc1	10	-22	1	-24	-11
Cc1ccccc1S(=O)(=O)N1CC(=O)N2[C@H](CO)[C@@H](c3ccc(C#CCN(C)C)cc3)[C@H]2C1	11	/	3	5	43*
[O-][n+]1onc2c1CCc1nnc(-c3ccccc3)cc1-2	12	/	/	/	/
COCCCNC(=O)[C@]1(Cc2ccccc2N=[N+]=[N-])N=C(c2ccc(OCCCO)cc2)O[C@@H]1c1ccccc1N=[N+]=[N-]	2	/	6	-17	0
O=C(C[C@H]1CC[C@H]2[C@@H](COC[C@@H](O)CN2C(=O)c2ccc3c(c2)OCO3)O1)NCCN1CCCC1	/	/	-2	-21	27*
CC1(c2nnc(Cc3ccccc3)o2)CC(c2ccc([N+](=O)[O-])cc2)=NO1 (centres undefined)	/	27	6	13	31*
